According to ChEMBL document CHEMBL1926642, “Relevance of the C-5 position to schweinfurthin induced cytotoxicity” (2011):

Assays:
Type in all cases: functional
[1] = test system: CAKI-1; assay: Growth inhibition of human Caki1 cells after 48 hrs by sulforhodamine B assay; conditions: CAKI-1, 48 h
[2] = test system: KM12; assay: Growth inhibition of human KM12 cells after 48 hrs by sulforhodamine B assay; conditions: KM12, 48 h
[3] = test system: NCI-H23; assay: Growth inhibition of human NCI-H23 cells after 48 hrs by sulforhodamine B assay; conditions: NCI-H23, 48 h
[4] = test system: MDA-MB-435; assay: Growth inhibition of human MDA-MB-435 cells after 48 hrs by sulforhodamine B assay; conditions: MDA-MB-435, 48 h
[5] = test system: TK-10; assay: Growth inhibition of human TK10 cells after 48 hrs by sulforhodamine B assay; conditions: TK-10, 48 h
[6] = test system: SK-MEL-2; assay: Growth inhibition of human SK-MEL-2 cells after 48 hrs by sulforhodamine B assay; conditions: SK-MEL-2, 48 h
[7] = test system: SK-MEL-5; assay: Growth inhibition of human SK-MEL-5 cells after 48 hrs by sulforhodamine B assay; conditions: SK-MEL-5, 48 h
[8] = test system: K562; assay: Growth inhibition of human K562 cells after 48 hrs by sulforhodamine B assay; conditions: K562, 48 h
[9] = test system: NCI-H322M; assay: Growth inhibition of human NCI-H322M cells after 48 hrs by sulforhodamine B assay
[10] = test system: A549; assay: Growth inhibition of human A549 cells after 48 hrs by sulforhodamine B assay; conditions: A549, 48 h
[11] = test system: 786-0; assay: Growth inhibition of human 786-0 cells after 48 hrs by sulforhodamine B assay; conditions: 786-0, 48 h
[12] = test system: SW-620; assay: Growth inhibition of human SW620 cells after 48 hrs by sulforhodamine B assay; conditions: SW-620, 48 h
[13] = test system: OVCAR-5; assay: Growth inhibition of human OVCAR5 cells after 48 hrs by sulforhodamine B assay; conditions: OVCAR-5, 48 h
[14] = test system: UACC-257; assay: Growth inhibition of human UACC257 cells after 48 hrs by sulforhodamine B assay; conditions: UACC-257, 48 h
[15] = test system: BT-549; assay: Growth inhibition of human BT549 cells after 48 hrs by sulforhodamine B assay; conditions: BT-549, 48 h
[16] = test system: A498; assay: Growth inhibition of human A498 cells after 48 hrs by sulforhodamine B assay; conditions: A498, 48 h
[17] = test system: OVCAR-4; assay: Growth inhibition of human OVCAR4 cells after 48 hrs by sulforhodamine B assay; conditions: OVCAR-4, 48 h
[18] = test system: SNB-75; assay: Growth inhibition of human SNB75 cells after 48 hrs by sulforhodamine B assay; conditions: SNB-75, 48 h
[19] = test system: NCI-H460; assay: Growth inhibition of human NCI-H460 cells after 48 hrs by sulforhodamine B assay; conditions: NCI-H460, 48 h
[20] = test system: SK-OV-3; assay: Growth inhibition of human SKOV3 cells after 48 hrs by sulforhodamine B assay; conditions: SK-OV-3, 48 h
[21] = test system: RPMI-8226; assay: Growth inhibition of human RPMI8226 cells after 48 hrs by sulforhodamine B assay; conditions: RPMI-8226, 48 h
[22] = test system: HCT-15; assay: Growth inhibition of human HCT15 cells after 48 hrs by sulforhodamine B assay; conditions: HCT-15, 48 h
[23] = test system: HL-60(TB); assay: Growth inhibition of human HL-60(TB) cells after 48 hrs by sulforhodamine B assay; conditions: HL-60, 48 h
How it was run: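 Run in the NCI 60 cell-line screen as the full 5-dose assay that follows initial single-dose testing; GI50 is read from the dose series.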

[24] = test system: PC-3; assay: Growth inhibition of human PC3 cells after 48 hrs by sulforhodamine B assay; conditions: PC-3, 48 h
[25] = Growth inhibition of human Hs 578T cells after 48 hrs by sulforhodamine B assay
[26] = test system: SK-MEL-28; assay: Growth inhibition of human SK-MEL-28 cells after 48 hrs by sulforhodamine B assay; conditions: SK-MEL-28, 48 h
[27] = test system: OVCAR-3; assay: Growth inhibition of human OVCAR3 cells after 48 hrs by sulforhodamine B assay; conditions: OVCAR-3, 48 h
[28] = test system: SF-539; assay: Growth inhibition of human SF539 cells after 48 hrs by sulforhodamine B assay; conditions: SF-539, 48 h
[29] = test system: NCI-H226; assay: Growth inhibition of human NCI-H226 cells after 48 hrs by sulforhodamine B assay; conditions: NCI-H226, 48 h
[30] = test system: MDA-MB-231; assay: Growth inhibition of human MDA-MB-231/ATCC cells after 48 hrs by sulforhodamine B assay; conditions: MDA-MB-231, 48 h
[31] = test system: T47D; assay: Growth inhibition of human T47D cells after 48 hrs by sulforhodamine B assay
[32] = test system: SN12C; assay: Growth inhibition of human SN12C cells after 48 hrs by sulforhodamine B assay
[33] = read-out: pLC50 (the source's name) (converted)

## COc1cc(/C=C/c2cc(F)c3c(c2)C[C@@H]2C(C)(C)[C@H](O)CC[C@@]2(C)O3)cc(O)c1C/C=C(\C)CCC=C(C)C
[1]
  GI50: 10.2 µM
  LC50: 53.7 µM
[1]; read-out: pTGI (converted)
  TGI: 23.4 µM
[2]
  GI50: 1.91 µM
  LC50: 8.32 µM
[2]; read-out: pTGI (converted)
  TGI: 3.98 µM
[3]
  GI50: 2.09 µM
  LC50: 20.9 µM
[3]; read-out: pTGI (converted)
  TGI: 5.25 µM
[4]
  GI50: 13.2 µM
  LC50: 63.1 µM
[4]; read-out: pTGI (converted)
  TGI: 28.8 µM
[5]
  GI50: 15.8 µM
  LC50: 67.6 µM
[5]; read-out: pTGI (converted)
  TGI: 32.4 µM
[6]
  GI50: 15.5 µM
  LC50: 75.9 µM
[6]; read-out: pTGI (converted)
  TGI: 33.9 µM
[7]
  GI50: 7.08 µM
  LC50: 44.7 µM
[7]; read-out: pTGI (converted)
  TGI: 20 µM
[8]
  GI50: 2.4 µM
  LC50: > 100 µM
[9]
  GI50: 34.7 µM
  LC50: > 100 µM
[9]; read-out: pTGI (converted)
  TGI: > 100 µM
[10]
  LC50: 15.8 µM
[10]; read-out: GI50
  GI50: 2.14 µM
[10]; read-out: pGI50 (converted)
  GI50: 2.14 µM
[10]; read-out: pTGI (converted)
  TGI: 4.9 µM
[11]
  GI50: 3.31 µM
[11]; [33]
  CC50: 38.9 µM
[11]; read-out: pTGI (converted)
  TGI: 10.2 µM
[12]
  GI50: 3.02 µM
  LC50: 33.1 µM
[12]; read-out: pTGI (converted)
  TGI: 9.12 µM
[13]
  GI50: 19.1 µM
  LC50: > 100 µM
[13]; read-out: pTGI (converted)
  TGI: 70.8 µM
[14]
  GI50: 16.2 µM
  LC50: 93.3 µM
[14]; read-out: pTGI (converted)
  TGI: 38.9 µM
[15]
  GI50: 9.12 µM
  LC50: > 100 µM
[15]; read-out: pTGI (converted)
  TGI: 37.2 µM
[16]
  GI50: 28.8 µM
  LC50: > 100 µM
[16]; read-out: pTGI (converted)
  TGI: > 100 µM
[17]
  GI50: 12.6 µM
  LC50: > 100 µM
[17]; read-out: pTGI (converted)
  TGI: 37.2 µM
[18]
  GI50: 2.95 µM
  LC50: 37.2 µM
[18]; read-out: pTGI (converted)
  TGI: 13.8 µM
[19]
  GI50: 1.86 µM
  LC50 (concentration killing 50% of cells): 6.76 µM
[19]; read-out: pTGI (converted)
  TGI: 3.55 µM
[20]
  GI50: 17 µM
  LC50: 57.5 µM
[20]; read-out: pTGI (converted)
  TGI: 30.9 µM
[21]
  GI50: 2.04 µM
  LC50: > 100 µM
[21]; read-out: pTGI (converted)
  TGI: 4.79 µM
[22]
  GI50: 12.3 µM
  LC50: 66.1 µM
[22]; read-out: pTGI (converted)
  TGI: 28.8 µM
[23]
  GI50: 1.82 µM
[23]; [33]
  CC50: > 100 µM
[23]; read-out: pTGI (converted)
  TGI: 5.5 µM
[24]
  GI50: 5.13 µM
[24]; [33]
  CC50: > 100 µM
[24]; read-out: pTGI (converted)
  TGI: 25.1 µM
[25]
  GI50: 8.71 µM
[25]; [33]
  CC50: > 100 µM
[25]; read-out: pTGI (converted)
  TGI: > 100 µM
[26]
  GI50: 12 µM
[26]; [33]
  CC50: 56.2 µM
[26]; read-out: pTGI (converted)
  TGI: 25.7 µM
[27]
  GI50: 12 µM
  LC50: 58.9 µM
[27]; read-out: pTGI (converted)
  TGI: 26.9 µM
[28]
  GI50: 3.89 µM
  LC50: 43.7 µM
[28]; read-out: pTGI (converted)
  TGI: 14.1 µM
[29]
  GI50: 18.6 µM
  LC50: > 100 µM
[29]; read-out: pTGI (converted)
  TGI: 45.7 µM
[30]
  GI50: 6.61 µM
[30]; [33]
  CC50: 97.7 µM
[30]; read-out: pTGI (converted)
  TGI: 26.9 µM
[31]
  GI50: 12.3 µM
  LC50: 77.6 µM
[31]; read-out: pTGI (converted)
  TGI: 30.9 µM
[32]
  GI50: 14.5 µM
  LC50: > 100 µM
[32]; read-out: pTGI (converted)
  TGI: 39.8 µM
